Laboratory results: ChEMBL document CHEMBL1140844, “2-[(3-Methoxyphenylethyl)phenoxy]-based ABCB1 inhibitors: effect of different basic side-chains on their biological properties” (J Med Chem, 2008)

Experiments:
[1] = biological target: T1, Broad substrate specificity ATP-binding cassette transporter ABCG2 (Homo sapiens, UniProt Q9UNQ0); assay: Inhibition of ABCG2
T1 sequence (Q9UNQ0 whole entry): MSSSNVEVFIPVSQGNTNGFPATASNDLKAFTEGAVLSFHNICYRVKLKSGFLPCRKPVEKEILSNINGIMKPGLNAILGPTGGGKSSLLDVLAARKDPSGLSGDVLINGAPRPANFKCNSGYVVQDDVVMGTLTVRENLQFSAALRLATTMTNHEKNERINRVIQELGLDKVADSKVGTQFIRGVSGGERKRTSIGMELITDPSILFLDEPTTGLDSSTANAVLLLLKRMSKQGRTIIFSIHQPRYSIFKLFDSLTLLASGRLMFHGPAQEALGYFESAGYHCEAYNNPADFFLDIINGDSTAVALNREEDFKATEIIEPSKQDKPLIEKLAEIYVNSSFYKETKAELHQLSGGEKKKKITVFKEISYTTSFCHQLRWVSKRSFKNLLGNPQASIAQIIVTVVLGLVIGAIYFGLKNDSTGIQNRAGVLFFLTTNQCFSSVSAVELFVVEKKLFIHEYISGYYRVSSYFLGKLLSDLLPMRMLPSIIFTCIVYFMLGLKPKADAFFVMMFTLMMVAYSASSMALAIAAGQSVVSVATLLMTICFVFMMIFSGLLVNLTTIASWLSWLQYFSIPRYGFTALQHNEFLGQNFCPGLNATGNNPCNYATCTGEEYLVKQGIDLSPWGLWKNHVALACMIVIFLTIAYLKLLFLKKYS

[2] = biological target: T2, ATP-dependent translocase ABCB1 (Homo sapiens, UniProt P08183); assay: Inhibition of ABCB1
T2 sequence (P08183 whole entry): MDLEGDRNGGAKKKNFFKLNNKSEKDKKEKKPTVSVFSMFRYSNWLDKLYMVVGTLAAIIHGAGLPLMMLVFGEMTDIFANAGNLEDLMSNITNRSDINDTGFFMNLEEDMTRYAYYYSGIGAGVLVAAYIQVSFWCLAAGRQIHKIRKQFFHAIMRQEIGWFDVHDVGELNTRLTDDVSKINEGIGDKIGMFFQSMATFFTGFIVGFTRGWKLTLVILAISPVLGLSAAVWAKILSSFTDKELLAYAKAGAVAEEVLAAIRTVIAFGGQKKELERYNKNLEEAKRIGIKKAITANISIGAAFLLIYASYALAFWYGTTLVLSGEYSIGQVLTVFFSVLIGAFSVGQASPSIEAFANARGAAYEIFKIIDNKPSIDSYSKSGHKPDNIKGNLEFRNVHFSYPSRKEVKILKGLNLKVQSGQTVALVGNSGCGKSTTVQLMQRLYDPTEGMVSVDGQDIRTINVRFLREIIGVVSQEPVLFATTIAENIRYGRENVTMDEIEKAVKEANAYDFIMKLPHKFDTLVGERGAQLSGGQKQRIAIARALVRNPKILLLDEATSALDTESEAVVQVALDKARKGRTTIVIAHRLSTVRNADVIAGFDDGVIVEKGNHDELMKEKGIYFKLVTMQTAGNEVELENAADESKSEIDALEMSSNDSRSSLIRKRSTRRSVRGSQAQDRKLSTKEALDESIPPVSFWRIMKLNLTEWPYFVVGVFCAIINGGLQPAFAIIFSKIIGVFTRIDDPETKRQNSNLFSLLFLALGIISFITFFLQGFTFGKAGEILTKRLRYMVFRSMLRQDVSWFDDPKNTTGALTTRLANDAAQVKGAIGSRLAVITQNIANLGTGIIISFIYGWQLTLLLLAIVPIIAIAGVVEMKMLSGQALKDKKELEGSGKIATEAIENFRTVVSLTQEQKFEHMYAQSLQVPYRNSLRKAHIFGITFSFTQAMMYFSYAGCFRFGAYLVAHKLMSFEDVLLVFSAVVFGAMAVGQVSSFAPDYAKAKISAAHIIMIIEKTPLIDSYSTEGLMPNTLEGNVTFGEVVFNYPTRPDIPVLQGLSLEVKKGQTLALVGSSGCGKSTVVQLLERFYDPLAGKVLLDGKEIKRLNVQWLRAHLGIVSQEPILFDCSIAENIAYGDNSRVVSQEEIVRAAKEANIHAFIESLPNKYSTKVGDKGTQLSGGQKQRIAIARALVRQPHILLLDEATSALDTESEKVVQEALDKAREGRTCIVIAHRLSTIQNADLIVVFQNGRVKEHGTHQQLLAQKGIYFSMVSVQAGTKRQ

D(2) dopamine receptor [3] = biological target: T3, D(2) dopamine receptor (Homo sapiens, UniProt P14416); assay: Displacement of [3H]spiroperidol from human cloned dopaminergic D2 receptor expressed in rat C6 cells at 10 uM; assay type: cell-based
T3 sequence (P14416 whole entry): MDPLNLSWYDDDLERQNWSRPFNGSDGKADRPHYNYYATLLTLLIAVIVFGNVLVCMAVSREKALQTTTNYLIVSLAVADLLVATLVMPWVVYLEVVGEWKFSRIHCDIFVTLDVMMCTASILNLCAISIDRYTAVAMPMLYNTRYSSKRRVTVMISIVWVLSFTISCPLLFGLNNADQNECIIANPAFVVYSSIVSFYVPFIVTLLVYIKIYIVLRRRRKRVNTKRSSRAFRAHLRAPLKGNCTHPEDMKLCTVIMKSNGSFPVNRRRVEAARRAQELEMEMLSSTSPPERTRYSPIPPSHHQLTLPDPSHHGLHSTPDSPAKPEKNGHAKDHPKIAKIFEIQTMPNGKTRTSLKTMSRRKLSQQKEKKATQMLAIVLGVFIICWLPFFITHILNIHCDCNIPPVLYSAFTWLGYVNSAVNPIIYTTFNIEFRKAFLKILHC
How it was run: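 Buffer was 50 mM Tris, 10 mM MgCl2, 1 mM EDTA, pH 7.4. Incubated 60 min at 27 °C, then filtered on PEI-soaked GF/C. Nonspecific binding with 10 µM haloperidol.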

[4] = biological target: T2, ATP-dependent translocase ABCB1; assay: Inhibition of ABCB1-mediated [3H]vinblastine transportation in human Caco-2 cells; assay type: cell-based
How it was run: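 Caco-2 monolayers grown 21 days (TEER >800 Ω × cm²). 20 nM [3H]vinblastine added to the basolateral side with or without compound (200 nM–400 µM) for 120 min at 37 °C. Appearance on the apical side measured by scintillation counting. IC50 from nonlinear fit. Mean of three experiments, triplicate samples.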

[5] = biological target: T2, ATP-dependent translocase ABCB1; assay: Inhibition of ABCB1 transfected in MDCK cells assessed as increase in calcein-AM accumulation; assay type: cell-based
[6] = biological target: T4, 5-hydroxytryptamine receptor 1A (Homo sapiens) (UniProt P08908); assay: Displacement of [3H]8-OH-DPAT from human cloned 5-HT1A receptor expressed in human HeLa cells at 10 uM; assay type: cell-based
T4 sequence (whole entry): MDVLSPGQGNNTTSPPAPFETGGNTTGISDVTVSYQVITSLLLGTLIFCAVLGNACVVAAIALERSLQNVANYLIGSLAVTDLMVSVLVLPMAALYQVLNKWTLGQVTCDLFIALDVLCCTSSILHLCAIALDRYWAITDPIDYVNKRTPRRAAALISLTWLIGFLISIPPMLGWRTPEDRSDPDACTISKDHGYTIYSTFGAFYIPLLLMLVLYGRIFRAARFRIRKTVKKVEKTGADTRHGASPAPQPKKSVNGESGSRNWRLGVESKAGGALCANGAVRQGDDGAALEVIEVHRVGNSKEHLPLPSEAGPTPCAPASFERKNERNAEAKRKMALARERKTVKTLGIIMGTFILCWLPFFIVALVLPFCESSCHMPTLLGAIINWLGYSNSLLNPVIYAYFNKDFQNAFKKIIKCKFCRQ
How it was run: (§1)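 Compounds at 0.1 nM–10 µM in 50 mM Tris-HCl pH 7.4, 5 mM MgSO4, 120 min at 37 °C. Filtered on PEI-soaked GF/C. Nonspecific binding with 10 µM 8-OH-DPAT. […] Mean of three experiments, triplicate samples.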

[7] = biological target: T2, ATP-dependent translocase ABCB1; assay: Inhibition of ABCB1 in human Caco-2 cells assessed as ATPase activation at 100 uM after 2 hrs; assay type: cell-based; details: caco-2, 2 h
How it was run: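 Caco-2 cells seeded at 2 × 10⁴ cells/well and held overnight at 37 °C, 5% CO2. Exposed to compound in complete medium for 2 h at 37 °C. Cells then lysed and ATP read by luciferase luminescence after 10 min dark adaptation. Tested at 100 µM; a positive response is reported as a percentage.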

ABCG2 = biological target: T5, ABCG2 (Homo sapiens, UniProt Q9UNQ0); assay: Inhibition of ABCG2 in human Caco-2 cells assessed as [3H]mithoxatrone accumulation at 100 uM; assay type: cell-based; details: probe [3H]mithoxatrone
T5 sequence (Q9UNQ0 whole entry): T1 sequence (Q9UNQ0 whole entry)
How it was run: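 Caco-2 monolayers grown 21 days (TEER >800 Ω × cm²). 20 nM [3H]mitoxantrone added basolaterally with or without compound at 100 µM, 120 min at 37 °C. Apical appearance measured by scintillation counting. Result is % inhibition from the radioactivity difference with and without compound.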

[8] = biological target: T6, 5-hydroxytryptamine receptor 1A (Homo sapiens, UniProt P08908); assay: Displacement of [3H]8-OH-DPAT from human cloned 5-HT1A receptor expressed in human HeLa cells; assay type: cell-based; how it was run: as §1
T6 sequence (P08908 whole entry): T4 sequence (whole entry)

D(2) dopamine receptor [9] = biological target: T3, D(2) dopamine receptor; assay: Displacement of [3H]spiroperidol from human cloned dopaminergic D2 receptor expressed in rat C6 cells; assay type: cell-based
Caco-2 = assay: Ratio of apparent permeability from basolateral to apical over apical to basolateral side of human Caco-2 cells after 120 mins by UV-visible spectroscopy; details: caco-2, 2 h

| IC50 [1] [nM] | IC50 [2] [nM] | Structure (SMILES) | inhibition (D(2) dopamine receptor [3]) [%] | IC50 [4] [nM] | IC50 [5] [nM] | inhibition [6] [%] | Activity [7] | inhibition at 100 µM (ABCG2) [%] | Ki [8] [nM] | Ki (D(2) dopamine receptor [9]) [nM] | Ratio (Caco-2) |
| --- | --- | --- | --- | --- | --- | --- | --- | --- | --- | --- | --- |
| 1500 | 85 | COc1cccc(CCc2ccccc2NCc2cccc(OC)c2OC)c1 | – | – | – | – | – | – | – | – | – |
| – | – | COc1cccc(CCc2ccccc2OCCCCN2CCN(c3cccc(C(F)(F)F)c3)CC2)c1 | 27 | 750 | 1790 | 36 | Not Active | 24 | > 5000 | > 1000 | 4.4 |
| – | – | COc1cccc(CCc2ccccc2OCCCCN2CCN(c3ncccn3)CC2)c1 | – | 200 | 1170 | – | Not Active | 16 | 558 | 854 | 8.2 |
| 500 | 180 | COc1cccc(CCc2ccccc2NCc2ccc(OC)c(OC)c2)c1 | – | – | – | – | – | – | – | – | – |
